{
  "source": "ChEMBL document CHEMBL3259537",
  "about": "“Design of a truncated cardiotoxin-I analogue with potent insulinotropic activity” (J Med Chem, 2014)",
  "key": {"[1]": {"test": "Cytotoxicity against rat INS-1E cells by LDH assay", "type": "cell-based", "in_short": "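INS-1E cells were seeded at 2×10^4 cells/well and grown 24 h at 37 °C, then exposed to increasing peptide concentrations in serum-free medium. LDH released into the medium from dead cells was measured with a commercial kit and expressed as % of maximum LDH release after cell lysis.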"}, "[2]": {"test": "Induction of intracellular calcium release in rat INS-1E cells by fluorescence assay", "type": "functional, cell-based", "in_short": "(§1)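 INS-1E cells were harvested by scraping (5×10^5 cells/mL) and loaded 30 min at 37 °C with 4 μM Fura-2-AM plus 2.5 mM probenecid in KRBH (10 mM glucose, pH 7.4). After washing, 20000 cells/well were read immediately after peptide addition (10^-12–10^-5 M range) at excitation 340/380 nm, emission 495 nm. [Ca2+]i was calculated by the Grynkiewicz equation (Kd 225 nM).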"}, "[3]": {"system": "INS-1E", "test": "Insulinotropic activity in rat INS-1E cells assessed as insulin exocytosis after 2 hrs by RIA in presence of K-ATP channel opener diazoxide", "type": "functional, cell-based", "in_short": "(§2)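 INS-1E cells (2×10^5/well) were seeded 2 days before use. They were starved 2 h in glucose-free KRBH with 0.1% BSA, washed, and held another 30 min at 37 °C. Cells were then incubated 2 h at 37 °C with peptide, with 20 mM glucose or without glucose. Secreted insulin in the medium was measured by RIA against a rat insulin standard.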"}, "[4]": {"system": "INS-1E", "test": "Insulinotropic activity in rat INS-1E cells assessed as insulin exocytosis after 2 hrs by RIA in presence of glucose", "type": "functional, cell-based", "in_short": "as §2"}, "[5]": {"system": "INS-1E", "test": "Effect on NGF-induced intracellular calcium release in rat INS-1E cells at 10^-9 M by fluorescence assay", "type": "functional, cell-based"}, "[6]": {"system": "INS-1E", "test": "Insulinotropic activity in rat INS-1E cells assessed as insulin exocytosis after 2 hrs by RIA in presence of Ca2+ channel blocker nifedipine", "type": "functional, cell-based", "in_short": "as §2"}, "[7]": {"system": "INS-1E", "test": "Insulinotropic activity in rat INS-1E cells assessed as insulin exocytosis after 2 hrs by RIA in presence of ATP depletor 2-deoxy-D-glucose", "type": "functional, cell-based", "in_short": "as §2"}, "[8]": {"system": "INS-1E", "test": "Effect on NGF-induced intracellular calcium release in rat INS-1E cells at 10^-8 to 10^-5 M by fluorescence assay", "type": "functional, cell-based"}, "[9]": {"system": "INS-1E", "test": "Insulinotropic activity in rat INS-1E cells assessed as insulin exocytosis after 2 hrs by RIA in presence of PKA inhibitor H89", "type": "functional, cell-based", "in_short": "(§3)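 INS-1E cells (2×10^5/well) were pretreated 30 min with H89 (40 μM) or 2',5'-dideoxyadenosine (50 μM). They were then starved 2 h plus 30 min in glucose-free KRBH/0.1% BSA and incubated 2 h at 37 °C with peptide ± 20 mM glucose. Insulin in the medium was quantified by RIA against a rat insulin standard.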"}, "[10]": {"system": "Aorta", "test": "Induction of rat aortic ring contraction at 10'5 M", "type": "functional, tissue-based"}, "[11]": {"system": "INS-1E", "test": "Insulinotropic activity in rat INS-1E cells assessed as insulin exocytosis after 2 hrs by RIA in presence of adenylyl cyclase inhibitor 2',5'-dideoxy-adenosine", "type": "functional, cell-based", "in_short": "as §3"}, "[12]": {"system": "INS-1E", "test": "Induction of intracellular calcium release in rat INS-1E cells at 10^-6 M by fluorescence assay", "type": "functional, cell-based", "in_short": "as §1"}, "[13]": {"system": "INS-1E", "test": "Insulinotropic activity in rat INS-1E cells assessed as insulin exocytosis at 10^-6 M after 2 hrs by RIA", "type": "functional, cell-based", "in_short": "as §2"}, "[14]": {"system": "INS-1E", "test": "Inhibition of [86]-Rb+-efflux in rat INS-1E cells incubated for 30 mins followed by high-phosphate buffer addition by scintillation counting analysis", "type": "functional, cell-based", "details": "in the assay text read “high-potassium” for “high-phosphate”", "in_short": "(§4)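 INS-1E cells (2×10^5/well) were loaded overnight at 37 °C with 86RbCl (0.02 µCi/mL) in medium. They were then incubated 30 min at 37 °C in low-K buffer (4.6 mM KCl, pH 7.4) ± peptide, switched to high-K buffer (140 mM KCl) ± peptide, and efflux was followed over time by scintillation counting. Efflux is % of total 86Rb+ (medium plus cells); IC50 values are from three independent experiments in triplicate.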"}, "[15]": {"system": "INS-1E", "test": "Inhibition of [86]-Rb+-efflux in rat INS-1E cells at 10^8 to 10'6 M incubated for 30 mins followed by high-phosphate buffer addition by scintillation counting analysis", "type": "functional, cell-based", "details": "in the assay text read “high-potassium” for “high-phosphate”", "in_short": "as §4"}},
  "note": "Calls of active or inactive are those of the source. The calls are words filed in the database; no cut-off is given here.",
  "data": [
    {"smiles": "CC(C)C[C@@H]1NC(=O)[C@H](CO)NC(=O)[C@H](CC(N)=O)NC(=O)[C@H](CCCCN)NC(=O)[C@@H]2CCCN2C(=O)[C@@H](NC(=O)[C@@H](N)C(C)C)CSSC[C@@H](C(=O)N[C@H]2CSSC[C@H](C(=O)N[C@@H](CC(N)=O)C(=O)O)NC(=O)[C@H](CCCNC(=N)N)NC(=O)[C@H](CC(=O)O)NC(=O)[C@H]([C@@H](C)O)NC(=O)[C@H](CC(N)=O)NC2=O)NC(=O)[C@H](C(C)C)NC(=O)[C@H](Cc2ccc(O)cc2)NC(=O)[C@H](CCCCN)NC(=O)[C@H](C(C)C)NC(=O)[C@H](CC(C)C)NC1=O", "values": [
      {"measurement": "Activity", "setting": "[1]", "result": "Non-toxic"},
      {"measurement": "EC50", "setting": "[2]", "result": 2.14, "unit": "nM"}
    ]},
    {"smiles": "CC(C)C[C@@H]1NC(=O)[C@H](CO)NC(=O)[C@H](CC(N)=O)NC(=O)[C@H](CCCCN)NC(=O)[C@@H]2CCCN2C(=O)[C@@H](NC(=O)[C@@H](N)C(C)C)CSSC[C@@H](C(=O)N[C@H]2CSSC[C@H](C(=O)N[C@@H](CC(N)=O)C(=O)O)NC(=O)[C@H](CCCNC(=N)N)NC(=O)[C@H](CC(=O)O)NC(=O)[C@H]([C@@H](C)O)NC(=O)[C@H](CC(N)=O)NC2=O)NC(=O)[C@H](CCCCN)NC(=O)[C@H](Cc2ccc(O)cc2)NC(=O)[C@H](CCCCN)NC(=O)[C@H](C(C)C)NC(=O)[C@H](CC(C)C)NC1=O", "values": [
      {"measurement": "Activity", "setting": "[3]", "result": "Active"},
      {"measurement": "Activity", "setting": "[4]", "result": "Dose-dependent effect"},
      {"measurement": "Activity", "setting": "[5]", "result": "inactive"},
      {"measurement": "Activity", "setting": "[6]", "result": "inactive"},
      {"measurement": "Activity", "setting": "[7]", "result": "Active"},
      {"measurement": "Activity", "setting": "[8]", "result": "Active"},
      {"measurement": "Activity", "setting": "[9]", "result": "Dose-dependent effect"},
      {"measurement": "Activity", "setting": "[10]", "result": "inactive"},
      {"measurement": "Activity", "setting": "[1]", "result": "Non-toxic"},
      {"measurement": "Activity", "setting": "[11]", "result": "Dose-dependent effect"},
      {"measurement": "Activity", "setting": "[12]", "result": "Active"},
      {"measurement": "Activity", "setting": "[13]", "result": "Active"},
      {"measurement": "Activity", "setting": "[14]", "result": "Dose-dependent effect"}
    ]},
    {"smiles": "CN(CCc1ccc(Cl)c(Cl)c1)CC(O)COc1ccc(NS(C)(=O)=O)cc1", "note": "(stereo unspecified)", "values": [
      {"measurement": "inhibition", "setting": "[15]", "result": "Active"}
    ]}
  ]
}
